Experimental data as given in ChEMBL document CHEMBL4330056, “Synthesis and Cytotoxic and Antiviral Profiling of Pyrrolo- and Furo-Fused 7-Deazapurine Ribonucleosides” (J Med Chem, 2018).
Calls of active or inactive are those of the source. No cut-off for these calls is given here.

Experiments:
Adenosine kinase [1] = target: T1, Adenosine kinase (Homo sapiens, UniProt P55263); test: Drug metabolism in human HCT116 cells assessed as ADK-mediated compound phosphorylation by measuring parent compound level per 5x10^5 cells at 10 umol/L after 1 hr by UPLC-MS/MS analysis; format: ADME, cell-based; conditions: 10 µM
In short: (§1)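 BJ (normal) and HCT116 (malignant) cells exposed to nucleoside at 1 or 10 μmol/L for 1 or 3 h. Intracellular nucleoside and its monophosphate quantified against synthetic monophosphate standards. Values given as pmol per 5 × 10^5 cells.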

Adenosine kinase [2] = target: T1, Adenosine kinase; test: Drug metabolism in human BJ cells assessed as ADK-mediated compound phosphorylation by measuring parent compound level per 5x10^5 cells at 1 umol/L after 3 hrs by UPLC-MS/MS analysis; format: ADME, cell-based; conditions: 1 µM; in short: as §1
Adenosine kinase [3] = target: T1, Adenosine kinase; test: Drug metabolism in human HCT116 cells assessed as ADK-mediated compound phosphorylation by measuring parent compound level per 5x10^5 cells at 10 umol/L after 3 hrs by UPLC-MS/MS analysis; format: ADME, cell-based; conditions: 10 µM; in short: as §1
CCRF-CEM [4] = test: RNA incorporation activity in human CCRF-CEM assessed as NMP content per microgram of nucleic acid at 3.52 uM after 2.5 hrs by […]; format: functional
In short: (§2)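 CCRF-CEM cells exposed to nucleoside for 2.5 h, then harvested at once. RNA and DNA isolated separately and enzymatically digested; nucleoside content of each nucleic acid fraction quantified by HPLC-MS.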

Adenosine kinase [5] = target: T1, Adenosine kinase; test: Inhibition of recombinant human ADK using [3H]-adenosine as substrate after 20 mins by TLC scanner-based analysis relative to control
In short: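 ADK inhibition: 50 μM adenosine substrate with 10 μM test compound and 97 ng enzyme, 20 min at 37 °C.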

CCRF-CEM [6] = test: Inhibition of mitosis in human CCRF-CEM cells assessed Ser10 H3 phosphorylation positive cells at IC50 concentration after 24 hrs by flow cytometry relative to total cell population (reference value: 1.36%); format: functional; set-up: scale not given: the % may be the effect or the level left
Adenosine kinase [7] = target: T1, Adenosine kinase; test: Drug metabolism in human BJ cells assessed as ADK-mediated compound phosphorylation by measuring parent compound level per 5x10^5 cells at 10 umol/L after 3 hrs by UPLC-MS/MS analysis; format: ADME, cell-based; conditions: 10 µM; in short: as §1
Adenosine kinase [8] = target: T1, Adenosine kinase; test: Drug metabolism in human BJ cells assessed as ADK-mediated compound phosphorylation by measuring parent compound level per 5x10^5 cells at 10 umol/L after 1 hr by UPLC-MS/MS analysis; format: ADME, cell-based; conditions: 10 µM; in short: as §1
Adenosine kinase [9] = target: T1, Adenosine kinase; test: Drug metabolism in human HCT116 cells assessed as ADK-mediated compound phosphorylation by measuring parent compound level per 5x10^5 cells at 1 umol/L after 1 hr by UPLC-MS/MS analysis; format: ADME, cell-based; conditions: 1 µM; in short: as §1
[10] = Metabolic stability in human liver microsomes assessed as compound remaining at 5 umol/L after 60 mins relative to control; format: ADME, Microsome; conditions: read-out: Stability
In short: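 Human microsomal fraction; percent compound remaining over time.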

CCRF-CEM [11] = test: Induction of cell cycle arrest in human CCRF-CEM cells assessed as accumulation at subG1 phase at IC50 concentration after 24 hrs by propidium iodide-staining based flow cytometry (reference value: 3.45%); format: functional
CCRF-CEM [12] = test: Induction of cell cycle arrest in human CCRF-CEM cells assessed as accumulation at S phase at 5 times IC50 concentration after 24 hrs by propidium iodide-staining based flow cytometry (reference value: 41.08%); format: functional
CCRF-CEM [13] = test: Induction of cell cycle arrest in human CCRF-CEM cells assessed as accumulation at S phase at IC50 concentration after 24 hrs by propidium iodide-staining based flow cytometry (reference value: 41.08%); format: functional
Adenosine kinase [14] = target: T1, Adenosine kinase; test: Drug metabolism in human HCT116 cells assessed as ADK-mediated compound phosphorylation by measuring parent compound level per 5x10^5 cells at 1 umol/L after 3 hrs by UPLC-MS/MS analysis; format: ADME, cell-based; conditions: 1 µM; in short: as §1
DNA = test: Induction of DNA damage in human U2OS cells transfected with 53BP1-GFP fusion gene assessed as increase in number of foci per nucleus at 1 to 5 times IC50 concentration measured at 1 hr intervals for 11 hrs by fluorescence-based assay; format: functional, cell-based
In short: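 U2OS osteosarcoma reporter line stably expressing 53BP1-GFP treated up to 11 h, with etoposide as the double-strand-break reference. 53BP1 foci in nuclei imaged by confocal microscopy (40× objective).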

CCRF-CEM [15] = test: DNA incorporation activity in human CCRF-CEM assessed as NMP content per microgram of nucleic acid at 3.52 uM after 2.5 hrs by […]; format: functional; in short: as §2
Adenosine kinase [16] = target: T1, Adenosine kinase; test: Drug metabolism in human BJ cells assessed as ADK-mediated compound phosphorylation by measuring parent compound level per 5x10^5 cells at 1 umol/L after 1 hr by UPLC-MS/MS analysis; format: ADME, cell-based; conditions: 1 µM; in short: as §1
OCI-AML2 [17] = test: Mitochondrial toxicity in human OCI-AML2 cells assessed as inhibition of MT-CO2 gene expression at 1 to 5 times IC50 after 24 to 72 hrs by RT-PCR analysis; format: cell-based
In short: (§3)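 Expression of the mitochondrial genes MT-CO2 and MT-ND1 measured.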

OCI-AML2 [18] = test: Mitochondrial toxicity in human OCI-AML2 cells assessed as reduction in SDHB protein expression at 1 to 5 times IC50 after 24 to 72 hrs by Western blot analysis; format: cell-based
[19] = Mitochondrial toxicity in human OCI-AML2 cells assessed as reduction in oxidative phosphorylation-based viability after 72 hrs by CellTiterGlo assay; format: cell-based
In short: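 OCI-AML2 leukemia cells, which rely on mitochondrial OXPHOS, treated for 3 days in a survival assay; IC50 reported.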

OCI-AML2 [20] = test: Mitochondrial toxicity in human OCI-AML2 cells assessed as effect on UQCRC2 protein expression at 1 to 5 times IC50 after 24 to 72 hrs by Western blot analysis; format: cell-based
OCI-AML2 [21] = test: Mitochondrial toxicity in human OCI-AML2 cells assessed as effect on ATP5A protein expression at 1 to 5 times IC50 after 24 to 72 hrs by Western blot analysis; format: cell-based
CCRF-CEM [22] = test: DNA incorporation activity in human CCRF-CEM assessed as dMP content per microgram of nucleic acid at 4.48 uM after 2.5 hrs […]; format: functional
CCRF-CEM [23] = test: DNA incorporation activity in human CCRF-CEM assessed as NMP content per microgram of nucleic acid at 4.48 uM after 2.5 hrs by […]; format: functional; in short: as §2
OCI-AML2 [24] = test: Mitochondrial toxicity in human OCI-AML2 cells assessed as reduction in CO2 protein expression at 1 to 5 times IC50 after 24 to 72 hrs by Western blot analysis; format: cell-based
OCI-AML2 [25] = test: Mitochondrial toxicity in human OCI-AML2 cells assessed as inhibition of MT-ND1 gene expression at 1 to 5 times IC50 after 24 to 72 hrs by RT-PCR analysis; format: cell-based; in short: as §3
CCRF-CEM [26] = test: RNA incorporation activity in human CCRF-CEM assessed as NMP content per microgram of nucleic acid at 4.48 uM after 2.5 hrs […]; format: functional

T1 sequence (P55263 whole entry): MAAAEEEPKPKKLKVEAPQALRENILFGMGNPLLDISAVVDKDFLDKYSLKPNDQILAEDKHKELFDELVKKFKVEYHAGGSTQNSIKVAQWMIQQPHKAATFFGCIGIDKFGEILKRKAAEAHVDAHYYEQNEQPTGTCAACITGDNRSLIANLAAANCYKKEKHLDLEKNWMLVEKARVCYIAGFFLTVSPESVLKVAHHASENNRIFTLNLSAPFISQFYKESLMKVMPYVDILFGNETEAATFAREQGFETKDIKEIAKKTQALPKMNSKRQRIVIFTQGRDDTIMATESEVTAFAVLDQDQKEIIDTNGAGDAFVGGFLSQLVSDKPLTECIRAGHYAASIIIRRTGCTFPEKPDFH

In the case of `Cc1ncnc2c1c1c(ccn1C)n2[C@@H]1O[C@H](CO)[C@@H](O)[C@H]1O`, the Drug metabolism (Adenosine kinase [1]) is reported as 450.1 pmol, the Drug metabolism (Adenosine kinase [2]) is reported as 173.96 pmol and the Drug metabolism (Adenosine kinase [3]) is reported as 476.53 pmol. It also gave an Activity (CCRF-CEM [4]) of 3.74 fmol, an IC50 (Adenosine kinase [5]) greater than 10000 nM and an Activity (CCRF-CEM [6]) of 1.06%. For the same compound, the Drug metabolism (Adenosine kinase [7]) was 753.01 pmol, the Drug metabolism (Adenosine kinase [8]) was 220.71 pmol and the Drug metabolism (Adenosine kinase [9]) was 54.04 pmol. The remaining at 1 h, 5 µM [10] was 97%, the Activity (CCRF-CEM [11]) was 5.1% and the Activity (CCRF-CEM [12]) was 52.19%. The Activity (CCRF-CEM [13]) was 51.03%, the Drug metabolism (Adenosine kinase [14]) was 136.87 pmol and the Activity (DNA) was “Active”. The Activity (CCRF-CEM [15]) was 14.1 fmol and the Drug metabolism (Adenosine kinase [16]) was 87.1 pmol.
In the case of `Cc1ncnc2c1c1occc1n2[C@@H]1O[C@H](CO)[C@@H](O)[C@H]1O`, the Drug metabolism (Adenosine kinase [1]) is reported as 119.93 pmol, the Drug metabolism (Adenosine kinase [2]) is reported as 247.21 pmol and the “inhibition (INH)” value (OCI-AML2 [17]) is reported as 50%. For the same compound, the Drug metabolism (Adenosine kinase [3]) was 177.9 pmol, the Activity (OCI-AML2 [18]) was “Toxic” and the IC50 (Adenosine kinase [5]) was greater than 10000 nM. For the same compound, the Activity (CCRF-CEM [6]) was 1.09%, the Drug metabolism (Adenosine kinase [7]) was 464.66 pmol and the IC50 at 72 h [19] was 340 nM. For the same compound, the Drug metabolism (Adenosine kinase [8]) was 338.91 pmol, the Drug metabolism (Adenosine kinase [9]) was 27.92 pmol and the Activity (OCI-AML2 [20]) was “Non-Toxic”. For the same compound, the remaining at 1 h, 5 µM [10] was 98%, the Activity (OCI-AML2 [21]) was “Non-Toxic” and the Activity (CCRF-CEM [22]) was 15.4 fmol. For the same compound, the Activity (CCRF-CEM [11]) was 7.62%, the Activity (CCRF-CEM [23]) was 14.3 fmol and the Activity (CCRF-CEM [12]) was 59.66%. For the same compound, the Activity (CCRF-CEM [13]) was 39.31%, the Activity (OCI-AML2 [24]) was “Toxic” and the Drug metabolism (Adenosine kinase [14]) was 66.31 pmol. For the same compound, the Activity (DNA) was “Active”, the “inhibition (INH)” value (OCI-AML2 [25]) was 50% and the Drug metabolism (Adenosine kinase [16]) was 155.12 pmol. The Activity (CCRF-CEM [26]) was 3.4 fmol.
With `CSc1ncnc2c1c1occc1n2[C@@H]1O[C@H](CO)[C@@H](O)[C@H]1O` the “inhibition (INH)” value (OCI-AML2 [17]) was 50%, the IC50 (Adenosine kinase [5]) was greater than 10000 nM and the Activity (CCRF-CEM [6]) was 1.26%. It also gave an IC50 at 72 h [19] of 190 nM, a remaining at 1 h, 5 µM [10] of 98% and an Activity (CCRF-CEM [11]) of 6.52%. The Activity (CCRF-CEM [12]) was 53.55%, the Activity (CCRF-CEM [13]) was 38.26% and the “inhibition (INH)” value (OCI-AML2 [25]) was 50%.
